Assays:
Type in all cases: cell-based
[1] = test system: MEF; test: Cytotoxicity against mouse PARP1 deficient MEF cells assessed as reduction in cell viability after 4 to 7 days by cell-titer glo assay
[2] = test system: OVCAR-8; test: Cytotoxicity against human OVCAR8 cells assessed as cell survival at 10 uM after 4 to 7 days by cell-titer glo assay; settings: ovcar-8, 10 µM
[3] = biological target: Poly [ADP-ribose] polymerase 1 (Homo sapiens, UniProt P09874); test: Binding affinity to PARP1 in human OVCAR8 cells assessed as reduction in [125I]-KX1 binding by gamma counting analysis
Sequence of Poly [ADP-ribose] polymerase 1 (P09874 whole entry): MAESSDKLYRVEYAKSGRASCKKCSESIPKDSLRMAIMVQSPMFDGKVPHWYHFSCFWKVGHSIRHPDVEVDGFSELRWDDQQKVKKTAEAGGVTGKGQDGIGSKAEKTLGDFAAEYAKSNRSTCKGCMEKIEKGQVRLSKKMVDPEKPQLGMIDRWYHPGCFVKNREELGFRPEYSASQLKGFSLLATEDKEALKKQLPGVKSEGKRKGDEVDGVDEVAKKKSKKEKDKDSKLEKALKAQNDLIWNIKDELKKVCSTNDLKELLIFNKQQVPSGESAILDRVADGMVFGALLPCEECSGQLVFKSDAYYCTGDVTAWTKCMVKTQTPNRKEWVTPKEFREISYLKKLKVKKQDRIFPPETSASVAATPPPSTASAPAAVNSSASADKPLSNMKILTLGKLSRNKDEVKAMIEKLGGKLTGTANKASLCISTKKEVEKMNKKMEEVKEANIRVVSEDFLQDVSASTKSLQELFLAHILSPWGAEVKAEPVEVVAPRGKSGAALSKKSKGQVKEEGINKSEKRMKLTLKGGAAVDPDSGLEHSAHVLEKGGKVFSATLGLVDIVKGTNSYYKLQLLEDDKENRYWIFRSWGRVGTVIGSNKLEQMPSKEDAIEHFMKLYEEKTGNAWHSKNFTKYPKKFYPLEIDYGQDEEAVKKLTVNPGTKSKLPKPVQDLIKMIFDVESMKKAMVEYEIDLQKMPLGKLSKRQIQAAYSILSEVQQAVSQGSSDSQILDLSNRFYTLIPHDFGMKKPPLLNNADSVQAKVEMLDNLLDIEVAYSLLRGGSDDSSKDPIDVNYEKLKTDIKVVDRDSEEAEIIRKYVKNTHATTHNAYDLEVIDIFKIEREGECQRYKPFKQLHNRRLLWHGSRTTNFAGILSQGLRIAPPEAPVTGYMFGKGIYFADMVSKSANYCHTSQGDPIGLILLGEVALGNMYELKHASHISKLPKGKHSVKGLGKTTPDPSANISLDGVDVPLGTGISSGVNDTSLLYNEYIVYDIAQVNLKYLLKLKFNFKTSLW

[4] = test system: MEF; test: Cytotoxicity against mouse wild type MEF cells assessed as reduction in cell viability after 4 to 7 days by cell-titer glo assay
[5] = test system: MEF; test: Cytotoxicity against mouse PARP2 deficient MEF cells expressing PARP1 assessed as reduction in cell viability after 4 to 7 days by cell-titer glo assay
[6] = test system: MEF; test: Cytotoxicity against mouse PARP1 deficient MEF cells assessed as reduction in cell viability at 0.016 to 100 uM after 4 to 7 days by cell-titer glo assay
Method in brief: (§1)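 Cells kept at 37 °C, 5% CO2, 15% O2 in RPMI 1640 with 10% FBS and 1% penicillin/streptomycin. Seeded at 1,000 cells/well and dosed 24 h later at 100–0.016 µM. Exposure lasted 4–7 days, then viability was read by CellTiter Glo luminescence. Signal was normalized to percent survival against the mean of vehicle controls. Three repeat experiments.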

[7] = test system: MEF; test: Cytotoxicity against mouse wild type MEF cells assessed as reduction in cell viability at 0.016 to 100 uM after 4 to 7 days by cell-titer glo assay; method in brief: as §1
[8] = test system: MEF; test: Cytotoxicity against mouse PARP2 deficient MEF cells expressing PARP1 assessed as reduction in cell viability at 0.016 to 100 uM after 4 to 7 days by cell-titer glo assay; method in brief: as §1

SMILES | EC50 [1] [µM] | Activity [2] | IC50 [3] [µM] | EC50 [4] [µM] | EC50 [5] [µM] | Activity [6] [%] | Activity [7] [%] | Activity [8] [%]
O=C(c1cc(Cc2n[nH]c(=O)c3ccccc23)ccc1F)N1CC2(CCCCC2)C1 | 48.3 | Non-Toxic | 0.0654 | 25.6 | 39.9 | – | – | –
O=C(c1cc(Cc2n[nH]c(=O)c3ccccc23)ccc1F)N1CCC2(CCCCC2)CC1 | – | – | 0.0571 | 41.3 | 41.3 | < 50 | – | –
O=C(c1cc(Cc2n[nH]c(=O)c3ccccc23)ccc1F)N1CC2(COC2)C1 | – | – | – | 52.2 | 53.3 | < 50 | – | –
CC(C)(C)OC(=O)N1CC2(CCN2C(=O)c2cc(Cc3n[nH]c(=O)c4ccccc34)ccc2F)C1 | – | – | 0.877 | 42.9 | 35.8 | < 50 | – | –
O=C(c1cc(Cc2n[nH]c(=O)c3ccccc23)ccc1F)N1CCC2(CC1)CCN(C(=O)C1CC1)CC2 | 49.7 | Non-Toxic | – | 24.8 | 21.6 | – | – | –
CC(C)(C)OC(=O)N1CC2(CCN(C(=O)c3cc(Cc4n[nH]c(=O)c5ccccc45)ccc3F)C2)C1 | – | – | – | 29.2 | 31.8 | < 50 | – | –
O=C(c1cc(Cc2n[nH]c(=O)c3ccccc23)ccc1F)N1CCC2(CCN(C(=O)C3CC3)CC2)C1 | – | – | 0.225 | 41.6 | 61 | < 50 | – | –
O=C(C1CC1)N1CCC2(CC1)CCN2C(=O)c1cc(Cc2n[nH]c(=O)c3ccccc23)ccc1F | – | – | 0.431 | 47.5 | 44.4 | < 50 | – | –
O=C(c1cc(Cc2n[nH]c(=O)c3ccccc23)ccc1F)N1CCC2(C1)CN(C(=O)C1CC1)C2 | – | – | 2.54 | – | 61.8 | < 50 | < 50 | –
O=C(c1cc(Cc2n[nH]c(=O)c3ccccc23)ccc1F)N1CCC2(CCNC2)C1 (configuration not stated) | – | – | 1.12 | – | – | < 50 | < 50 | –
O=C(c1cc(Cc2n[nH]c(=O)c3ccccc23)ccc1F)N1CCC2(CNC2)C1 | – | – | 1.24 | – | – | < 50 | < 50 | < 50
O=C(c1cc(Cc2n[nH]c(=O)c3ccccc23)ccc1F)N1CCC12CNC2 | – | – | 0.526 | – | – | < 50 | < 50 | < 50
O=C(c1cc(Cc2n[nH]c(=O)c3ccccc23)ccc1F)N1CCC12CCCCC2 | – | – | 0.284 | 32.6 | 78.8 | < 50 | – | –
O=C(c1cc(Cc2n[nH]c(=O)c3ccccc23)ccc1F)N1CCC2(CCN(C(=O)C3CC3)C2)C1 (configuration not stated) | – | – | 2.59 | – | 70.9 | < 50 | < 50 | –
O=C(c1cc(Cc2n[nH]c(=O)c3ccccc23)ccc1F)N1CC2(CCC2)C1 | – | Non-Toxic | 0.0339 | 48.3 | 49 | < 50 | – | –
O=C(C1CC1)N1CC2(CCN2C(=O)c2cc(Cc3n[nH]c(=O)c4ccccc34)ccc2F)C1 | – | – | 0.13 | 53.2 | 46.7 | < 50 | – | –
O=C(c1cc(Cc2n[nH]c(=O)c3ccccc23)ccc1F)N1CCC2(CCCC2)C1 | – | – | 0.0514 | 31.7 | 55.5 | – | – | –
O=C(c1cc(Cc2n[nH]c(=O)c3ccccc23)ccc1F)N1CCC12CCC2 | – | – | 0.0365 | 48 | 58.3 | < 50 | – | –
CC(C)(C)OC(=O)N1CCC2(CC1)CCN2C(=O)c1cc(Cc2n[nH]c(=O)c3ccccc23)ccc1F | – | – | 2.97 | 23.3 | 33.2 | < 50 | – | –
CC(C)(C)OC(=O)N1CCC2(CC1)CN(C(=O)c1cc(Cc3n[nH]c(=O)c4ccccc34)ccc1F)C2 | 49.2 | – | – | 23.4 | 41.5 | – | – | –
O=C(c1cc(Cc2n[nH]c(=O)c3ccccc23)ccc1F)N1CC2(CNC2)C1 | – | – | 2.39 | – | – | < 50 | < 50 | < 50
COC1CCN(C(=O)c2cc(Cc3n[nH]c(=O)c4ccccc34)ccc2F)CC1 [AZD2461] | – | – | 0.0017 | – | – | – | – | –
O=C(c1cc(Cc2n[nH]c(=O)c3ccccc23)ccc1F)N1CCC2(CCC2)C1 | – | – | 0.0324 | 45.2 | 54.7 | < 50 | – | –
CC(C)(C)OC(=O)N1CC2(C1)CN(C(=O)c1cc(Cc3n[nH]c(=O)c4ccccc34)ccc1F)C2 | – | – | – | 31.1 | 24.7 | < 50 | – | –
O=C(c1cc(Cc2n[nH]c(=O)c3ccccc23)ccc1F)N1CCC2(CCNCC2)CC1 | – | – | 0.234 | – | 59.7 | < 50 | < 50 | –
O=C(c1cc(Cc2n[nH]c(=O)c3ccccc23)ccc1F)N1CCC2(CCCCC2)C1 | 51.6 | – | 0.141 | 42.7 | 46.8 | – | – | –
O=C(c1cc(Cc2n[nH]c(=O)c3ccccc23)ccc1F)N1CCC2(CCNCC2)C1 | – | – | 3.88 | – | – | < 50 | < 50 | < 50
O=C(c1cc(Cc2n[nH]c(=O)c3ccccc23)ccc1F)N1CC2(CCN(C(=O)C3CC3)CC2)C1 | – | – | 0.1 | 49.3 | 57.2 | < 50 | – | –
O=C(c1cc(Cc2n[nH]c(=O)c3ccccc23)ccc1F)N1CCC12CCNCC2 | – | – | – | – | 106 | < 50 | < 50 | –
O=C(c1cc(Cc2n[nH]c(=O)c3ccccc23)ccc1F)N1CC2(CCNCC2)C1 | – | – | 1.42 | – | 68.5 | < 50 | < 50 | –
